Data published in ChEMBL document CHEMBL4261538, “Synthesis and molecular docking studies of xanthone attached amino acids as potential antimicrobial and anti-inflammatory agents” (Medchemcomm, 2017).
≈ marks a conversion by molar mass, not a printed value. Calls of active or inactive are those of the source. The calls are words filed in the database; no cut-off is given here.

Assays:
Candida albicans [1] = test: Antifungal activity against Candida albicans at 75 ug/ml incubated for 48 hrs by agar well diffusion method; type: functional; settings: read-out: DIZ
Procedure, shortened: (§1)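 Compounds dissolved in DMSO at 5 mg mL⁻¹ and 5–20 µL added to 6 mm wells, giving 25, 50, 75, 100 µg per well. Bavistin was the positive control and DMSO the negative control. Plates incubated at 28 °C for 48 h, then inhibition zone diameter (mm) measured. Values are means of three determinations.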

Klebsiella pneumoniae [2] = test: Antibacterial activity against Klebsiella pneumoniae at 100 ug/ml incubated for 24 hrs by agar well diffusion method; type: functional; settings: read-out: DIZ
Procedure, shortened: as §1, with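 “Bacteria grown in nutrient broth at 37 °C for 24 h, then subcultured at room temperature. Compounds” for “Compounds”, “Gentamicin” for “Bavistin”, “held” for “incubated”, “37” for “28”, “24” for “48”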

Aspergillus niger [3] = test: Antifungal activity against Aspergillus niger at 50 ug/ml incubated for 48 hrs by agar well diffusion method; type: functional; settings: for zone of inhibition at 50 µg/mL: read-out: DIZ; procedure, shortened: as §1
Erythrocyte = test: Anti-inflammatory activity in human RBC assessed as inhibition of hypotonic solution-induced hemolysis after 10 mins by spectrophotometric method; type: functional, cell-based
Procedure, shortened: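 Human blood (heparinized) washed with 0.9% saline, packed cells made into a 40% v/v stock in isotonic phosphate buffer (154 mM NaCl, 10 mM sodium phosphate, pH 7.4). Stock RBC mixed with hypotonic buffer (50 mM NaCl, 10 mM phosphate, pH 7.4) plus sample at 20–100 µg mL⁻¹.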

Fusarium oxysporum [4] = test: Antifungal activity against Fusarium oxysporum at 75 ug/ml incubated for 48 hrs by agar well diffusion method; type: functional; settings: read-out: DIZ; procedure, shortened: as §1
Candida albicans [5] = test: Antifungal activity against Candida albicans at 100 ug/ml incubated for 48 hrs by agar well diffusion method; type: functional; settings: read-out: DIZ; procedure, shortened: as §1
Escherichia coli [6] = test: Antibacterial activity against Escherichia coli at 50 ug/ml incubated for 24 hrs by agar well diffusion method; type: functional; settings: read-out: DIZ
Procedure, shortened: as §1, with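 “Bacteria grown in nutrient broth at 37 °C for 24 h, then subcultured at room temperature. Compounds” for “Compounds”, “Gentamicin” for “Bavistin”, “held” for “incubated”, “37” for “28”, “24” for “48”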

Klebsiella pneumoniae [7] = test: Antibacterial activity against Klebsiella pneumoniae at 50 ug/ml incubated for 24 hrs by agar well diffusion method; type: functional; settings: read-out: DIZ
Procedure, shortened: as §1, with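 “Bacteria grown in nutrient broth at 37 °C for 24 h, then subcultured at room temperature. Compounds” for “Compounds”, “Gentamicin” for “Bavistin”, “held” for “incubated”, “37” for “28”, “24” for “48”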

Klebsiella pneumoniae [8] = test: Antibacterial activity against Klebsiella pneumoniae at 75 ug/ml incubated for 24 hrs by agar well diffusion method; type: functional; settings: read-out: DIZ
Procedure, shortened: as §1, with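 “Bacteria grown in nutrient broth at 37 °C for 24 h, then subcultured at room temperature. Compounds” for “Compounds”, “Gentamicin” for “Bavistin”, “held” for “incubated”, “37” for “28”, “24” for “48”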

Bacillus subtilis [9] = test: Antibacterial activity against Bacillus subtilis at 50 ug/ml incubated for 24 hrs by agar well diffusion method; type: functional; settings: for zone of inhibition at 50 µg/mL: read-out: DIZ
Procedure, shortened: as §1, with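 “Bacteria grown in nutrient broth at 37 °C for 24 h, then subcultured at room temperature. Compounds” for “Compounds”, “Gentamicin” for “Bavistin”, “held” for “incubated”, “37” for “28”, “24” for “48”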

Fusarium oxysporum [10] = test: Antifungal activity against Fusarium oxysporum at 100 ug/ml incubated for 48 hrs by agar well diffusion method; type: functional; settings: read-out: DIZ; procedure, shortened: as §1
Escherichia coli [11] = test: Antibacterial activity against Escherichia coli at 75 ug/ml incubated for 24 hrs by agar well diffusion method; type: functional; settings: read-out: DIZ
Procedure, shortened: as §1, with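 “Bacteria grown in nutrient broth at 37 °C for 24 h, then subcultured at room temperature. Compounds” for “Compounds”, “Gentamicin” for “Bavistin”, “held” for “incubated”, “37” for “28”, “24” for “48”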

Bacillus subtilis [12] = test: Antibacterial activity against Bacillus subtilis at 25 ug/ml incubated for 24 hrs by agar well diffusion method; type: functional; settings: for zone of inhibition at 25 µg/mL: read-out: DIZ
Procedure, shortened: as §1, with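 “Bacteria grown in nutrient broth at 37 °C for 24 h, then subcultured at room temperature. Compounds” for “Compounds”, “Gentamicin” for “Bavistin”, “held” for “incubated”, “37” for “28”, “24” for “48”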

Candida albicans [13] = test: Antifungal activity against Candida albicans at 50 ug/ml incubated for 48 hrs by agar well diffusion method; type: functional; settings: read-out: DIZ; procedure, shortened: as §1
Staphylococcus aureus [14] = test: Antibacterial activity against Staphylococcus aureus at 75 ug/ml incubated for 24 hrs by agar well diffusion method; type: functional; settings: read-out: DIZ
Procedure, shortened: as §1, with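 “Bacteria grown in nutrient broth at 37 °C for 24 h, then subcultured at room temperature. Compounds” for “Compounds”, “Gentamicin” for “Bavistin”, “held” for “incubated”, “37” for “28”, “24” for “48”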

Aspergillus niger [15] = test: Antifungal activity against Aspergillus niger at 100 ug/ml incubated for 48 hrs by agar well diffusion method; type: functional; settings: read-out: DIZ; procedure, shortened: as §1
Fusarium oxysporum [16] = test: Antifungal activity against Fusarium oxysporum at 50 ug/ml incubated for 48 hrs by agar well diffusion method; type: functional; settings: read-out: DIZ; procedure, shortened: as §1
Klebsiella pneumoniae [17] = test: Antibacterial activity against Klebsiella pneumoniae at 25 ug/ml incubated for 24 hrs by agar well diffusion method; type: functional; settings: read-out: DIZ
Procedure, shortened: as §1, with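 “Bacteria grown in nutrient broth at 37 °C for 24 h, then subcultured at room temperature. Compounds” for “Compounds”, “Gentamicin” for “Bavistin”, “held” for “incubated”, “37” for “28”, “24” for “48”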

Staphylococcus aureus [18] = test: Antibacterial activity against Staphylococcus aureus at 100 ug/ml incubated for 24 hrs by agar well diffusion method; type: functional; settings: read-out: DIZ
Procedure, shortened: as §1, with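 “Bacteria grown in nutrient broth at 37 °C for 24 h, then subcultured at room temperature. Compounds” for “Compounds”, “Gentamicin” for “Bavistin”, “held” for “incubated”, “37” for “28”, “24” for “48”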

Aspergillus niger [19] = test: Antifungal activity against Aspergillus niger at 75 ug/ml incubated for 48 hrs by agar well diffusion method; type: functional; settings: read-out: DIZ; procedure, shortened: as §1
Escherichia coli [20] = test: Antibacterial activity against Escherichia coli at 25 ug/ml incubated for 24 hrs by agar well diffusion method; type: functional; settings: read-out: DIZ
Procedure, shortened: as §1, with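 “Bacteria grown in nutrient broth at 37 °C for 24 h, then subcultured at room temperature. Compounds” for “Compounds”, “Gentamicin” for “Bavistin”, “held” for “incubated”, “37” for “28”, “24” for “48”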

Bacillus subtilis [21] = test: Antibacterial activity against Bacillus subtilis at 75 ug/ml incubated for 24 hrs by agar well diffusion method; type: functional; settings: read-out: DIZ
Procedure, shortened: as §1, with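 “Bacteria grown in nutrient broth at 37 °C for 24 h, then subcultured at room temperature. Compounds” for “Compounds”, “Gentamicin” for “Bavistin”, “held” for “incubated”, “37” for “28”, “24” for “48”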

Staphylococcus aureus [22] = test: Antibacterial activity against Staphylococcus aureus at 25 ug/ml incubated for 24 hrs by agar well diffusion method; type: functional; settings: read-out: DIZ
Procedure, shortened: as §1, with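 “Bacteria grown in nutrient broth at 37 °C for 24 h, then subcultured at room temperature. Compounds” for “Compounds”, “Gentamicin” for “Bavistin”, “held” for “incubated”, “37” for “28”, “24” for “48”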

Aspergillus niger [23] = test: Antifungal activity against Aspergillus niger at 25 ug/ml incubated for 48 hrs by agar well diffusion method; type: functional; settings: for zone of inhibition at 25 µg/mL: read-out: DIZ; procedure, shortened: as §1
Bacillus subtilis [24] = test: Antibacterial activity against Bacillus subtilis at 100 ug/ml incubated for 24 hrs by agar well diffusion method; type: functional; settings: read-out: DIZ
Procedure, shortened: as §1, with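 “Bacteria grown in nutrient broth at 37 °C for 24 h, then subcultured at room temperature. Compounds” for “Compounds”, “Gentamicin” for “Bavistin”, “held” for “incubated”, “37” for “28”, “24” for “48”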

Fusarium oxysporum [25] = test: Antifungal activity against Fusarium oxysporum at 25 ug/ml incubated for 48 hrs by agar well diffusion method; type: functional; settings: read-out: DIZ; procedure, shortened: as §1
Staphylococcus aureus [26] = test: Antibacterial activity against Staphylococcus aureus at 50 ug/ml incubated for 24 hrs by agar well diffusion method; type: functional; settings: read-out: DIZ
Procedure, shortened: as §1, with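 “Bacteria grown in nutrient broth at 37 °C for 24 h, then subcultured at room temperature. Compounds” for “Compounds”, “Gentamicin” for “Bavistin”, “held” for “incubated”, “37” for “28”, “24” for “48”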

Escherichia coli [27] = test: Antibacterial activity against Escherichia coli at 100 ug/ml incubated for 24 hrs by agar well diffusion method; type: functional; settings: read-out: DIZ
Procedure, shortened: as §1, with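 “Bacteria grown in nutrient broth at 37 °C for 24 h, then subcultured at room temperature. Compounds” for “Compounds”, “Gentamicin” for “Bavistin”, “held” for “incubated”, “37” for “28”, “24” for “48”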

Candida albicans [28] = test: Antifungal activity against Candida albicans at 25 ug/ml incubated for 48 hrs by agar well diffusion method; type: functional; settings: read-out: DIZ; procedure, shortened: as §1

SMILES | zone of inhibition at 75 µg/mL (Candida albicans [1]) [mm] | zone of inhibition at 100 µg/mL (Klebsiella pneumoniae [2]) [mm] | zone of inhibition at 75 µg/mL (Fusarium oxysporum [4]) [mm] | zone of inhibition at 100 µg/mL (Candida albicans [5]) [mm] | zone of inhibition at 50 µg/mL (Klebsiella pneumoniae [7]) [mm] | zone of inhibition at 75 µg/mL (Klebsiella pneumoniae [8]) [mm] | zone of inhibition at 100 µg/mL (Fusarium oxysporum [10]) [mm] | zone of inhibition at 50 µg/mL (Candida albicans [13]) [mm] | zone of inhibition at 75 µg/mL (Staphylococcus aureus [14]) [mm] | zone of inhibition at 100 µg/mL (Aspergillus niger [15]) [mm] | zone of inhibition at 50 µg/mL (Fusarium oxysporum [16]) [mm] | zone of inhibition at 25 µg/mL (Klebsiella pneumoniae [17]) [mm] | zone of inhibition at 100 µg/mL (Staphylococcus aureus [18]) [mm] | zone of inhibition at 75 µg/mL (Aspergillus niger [19]) [mm] | zone of inhibition at 75 µg/mL (Bacillus subtilis [21]) [mm] | zone of inhibition at 25 µg/mL (Staphylococcus aureus [22]) [mm] | zone of inhibition at 100 µg/mL (Bacillus subtilis [24]) [mm] | zone of inhibition at 25 µg/mL (Fusarium oxysporum [25]) [mm] | zone of inhibition at 50 µg/mL (Staphylococcus aureus [26]) [mm] | zone of inhibition at 25 µg/mL (Candida albicans [28]) [mm] | other results
CC(C)(C)OC(=O)NCC(=O)Oc1ccc2c(=O)c3ccccc3oc2c1 | 14 | 23 | 13 | 16 | 12 | 17 | 15 | 10 | 16 | 15 | 9 | 16 | 22 | 12 | 16 | 7 | 20 | 4 | 12 | 7 | zone of inhibition at 50 µg/mL (Aspergillus niger [3]): 9 mm; IC50 (Erythrocyte): 66 µg/mL (≈ 179 µM); zone of inhibition at 50 µg/mL (Escherichia coli [6]): 3 mm; zone of inhibition at 50 µg/mL (Bacillus subtilis [9]): 12 mm; zone of inhibition at 75 µg/mL (Escherichia coli [11]): 16 mm; zone of inhibition at 25 µg/mL (Bacillus subtilis [12]): 6 mm; zone of inhibition at 25 µg/mL (Escherichia coli [20]): 7 mm; zone of inhibition at 25 µg/mL (Aspergillus niger [23]): 5 mm; zone of inhibition at 100 µg/mL (Escherichia coli [27]): 21 mm
CC(C)C[C@H](NC(=O)OC(C)(C)C)C(=O)Oc1ccc2c(=O)c3ccccc3oc2c1 | 16 | 20 | 15 | 20 | 11 | 14 | 19 | 11 | 17 | 22 | 12 | 8 | 22 | 18 | 20 | 7 | 24 | 10 | 13 | 8 | zone of inhibition at 50 µg/mL (Aspergillus niger [3]): 15 mm; IC50 (Erythrocyte): 64 µg/mL (≈ 150 µM); zone of inhibition at 50 µg/mL (Escherichia coli [6]): 10 mm; zone of inhibition at 50 µg/mL (Bacillus subtilis [9]): 16 mm; zone of inhibition at 75 µg/mL (Escherichia coli [11]): 17 mm; zone of inhibition at 25 µg/mL (Bacillus subtilis [12]): 11 mm; zone of inhibition at 25 µg/mL (Escherichia coli [20]): 4 mm; zone of inhibition at 25 µg/mL (Aspergillus niger [23]): 10 mm; zone of inhibition at 100 µg/mL (Escherichia coli [27]): 21 mm
N[C@@H](Cc1ccc(O)cc1)C(=O)O [TYROSINE] | 13 | 15 | 12 | 15 | 7 | 11 | 14 | 8 | 12 | 11 | 7 | 4 | 17 | 7 | 9 | 4 | 12 | 3 | 8 | 4 | diameter of the inhibition zone (DIZ) (Aspergillus niger [3]): inactive; diameter of the inhibition zone (DIZ) (Bacillus subtilis [9]): inactive; diameter of the inhibition zone (DIZ) (Bacillus subtilis [12]): inactive; diameter of the inhibition zone (DIZ) (Aspergillus niger [23]): inactive
